Data taken from ChEMBL document CHEMBL3779860, “A Designed Tryptophan- and Lysine/Arginine-Rich Antimicrobial Peptide with Therapeutic Potential for Clinical Antibiotic-Resistant Candida albicans Vaginitis” (J Med Chem, 2016).
Active and inactive are the calls of the source. The calls are words filed in the database; no cut-off is given here.

Legend:
[1] = tested on: Candida albicans; test: Antimicrobial activity against antibiotic resistant Candida albicans clinical isolate 08032821 compound treated in PBS solution measured after 36 hrs by disc diffusion method; format: functional; settings: isolate 08032821, 36 h
Method in brief: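 Salt-tolerance test: peptide at 2 mg/mL was prepared in sterile ddH2O, in 150 mM NaCl, or in PBS (150 mM NaCl, 2.7 mM KCl, 1.5 mM KH2PO4, 8 mM K2HPO4, pH 7.2). Anti-C. albicans activity was then assessed by inhibition zone on Sabouraud medium with 0.7% agar.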

[2] = tested on: Candida albicans; test: Antimicrobial activity against antibiotic resistant Candida albicans after 6 hrs by disc diffusion method in presence of human plasma; format: functional, organism-based
Method in brief: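 Peptide mixed with human plasma (final concentration 100 µM) at 37°C for up to 24 h. 10 µL aliquots were applied to C. albicans in Sabouraud medium with 0.7% agar. Inhibition zone diameters were read after 36 h.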

[3] = tested on: Candida albicans; test: Antimicrobial activity against antibiotic resistant Candida albicans clinical isolate 08030809 assessed as clone count at MIC after 1 min by colony counting assay (reference value: 62 +/- 7 CFU); format: functional
[4] = tested on: Candida albicans; test: Antimicrobial activity against antibiotic resistant Candida albicans clinical isolate 08030809 assessed as clone count at MIC after 24 hrs by colony counting assay (Rvb > 10^5 CFU); format: functional
[5] = tested on: Candida albicans; test: Antimicrobial activity against antibiotic resistant Candida albicans clinical isolate 08030809 assessed as clone count at 5 times MIC after 1 min by colony counting assay (reference value: 62 +/- 7 CFU); format: functional
[6] = tested on: Candida albicans; test: Antimicrobial activity against antibiotic resistant Candida albicans clinical isolate 08030809 assessed as clone count at 5 times MIC after 30 mins by colony counting assay (reference value: 156 +/- 16 CFU); format: functional
[7] = tested on: Mus musculus; test: Antiinflammatory activity in antibiotic resistant Candida albicans clinical isolate 08030809 induced mouse vaginitis model assessed as reduction in IL-1beta secretion in vaginal tissue at 50 ug administered as intravaginal instillation measured on day 10 by ELISA; format: functional, Vagina
Method in brief: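 Same estradiol-primed mouse model, infected intravaginally with C. albicans 08030809 and treated by intravaginal instillation (20 µL/mouse). Vaginal canals excised on day 10 of treatment and homogenised in 0.9% NaCl. Supernatant taken after 2,000 g for 15 min. TNF-α, IL-6, IL-1β and IL-10 measured by ELISA. Mean ± SE of three independent experiments; unpaired t-test versus vehicle.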

[8] = tested on: Candida albicans; test: Antimicrobial activity against antibiotic resistant Candida albicans clinical isolate 08030809 in mouse vaginitis model assessed as colony count in lavage liquid of vagina at 50 ug administered as intravaginal instillation measured on day 16; format: functional
[9] = tested on: Candida albicans; test: Antimicrobial activity against antibiotic resistant Candida albicans clinical isolate 08030809 in mouse vaginitis model assessed as decrease in colony count in lavage liquid of vagina at 20 ug administered as intravaginal instillation measured on day 16; format: functional
[10] = tested on: Candida albicans; test: Effect on cell membrane integrity in antibiotic resistant Candida albicans clinical isolate 08030809 at MIC measured every 2 mins upto 20 mins by SYTOX green nucleic acid staining-based fluorescence assay; format: functional, organism-based
Method in brief: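 Exponential-phase C. albicans 08030809 was washed and resuspended at 10^6 CFU/mL in 10 mM PBS pH 7.4. Cells were loaded with 0.1 µM (final) SYTOX Green for 15 min at 37°C with shaking, then test samples were added. Fluorescence (ex 488/em 530 nm) was recorded every 2 min as RFU. Mean ± SE of five independent experiments.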

H-VKRWKKWRWKWKKWV-NH2
MIC [1]: 2.65 µg/mL
Activity [2]: Active
Activity [3]: 18 CFU
Activity [4]: 0 CFU
Activity [5]: 10 CFU
Activity [6]: 0 CFU
inhibition (INH) [7]: 63%
Activity [8]: 2.9 ×10³ CFU/ml
inhibition (INH) [9]: 71%
Activity [10]: Active
